This is a sample that favours compounds with a hit; in the whole collection about 3.7% have one here.
KCNQ1 inh – inhibitors of human KCNQ1 potassium channel | AID 2642 | P51787 | B-score at 10 µM | 310,000 compounds, 1.3% hits | CHO-K1 KCNQ1, FluxOR thallium flux fluorescence; hits give high values;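 active = compounds whose thallium flux B-score, printed positive for inhibition, exceeds three library SD while starting fluorescence stays within three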;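 note: channel opened by potassium depolarization with thallium stimulus after 20 min compound exposure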
KCNQ1 pot – human KCNQ1 channel potentiation or activation; P51787; CHO-K1 KCNQ1, thallium flux FluxOR fluorescence; hits give high values; AID 2648; 310,000 compounds, 0.35% hits; B-score at 10 µM;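 active = fluorescence ratio B-score, a plate-corrected score, at least three library SD, with initial intensity B-score within 5 SD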
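assay system = KCNQ1-transfected CHO-K1 cells | medium = assay buffer with matched DMSO | probe or stimulus = depolarizing K+/Tl+ stimulus, K2SO4 and Tl2SO4 each 12.5 mM in 5x stock | dosing = single dose | incubation = dye 90 min, compound 20 min, room temperature | detection = kinetic FluxOR fluorescence, 10 s baseline plus 110 s post-stimulus | evaluation = ratio B score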
hERG protect – compounds protecting human hERG from proarrhythmic drug block | Q12809 | CHO-hERG, FluxOR thallium flux, dofetilide IC70 present | activation (rescue from dofetilide block), less the hit threshold, % at 10 µM | 310,000 compounds, 0.51% hits | AID 1511;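 active = activation above the mean of controls blocked by dofetilide plus 5 SD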;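 note: thallium influx through hERG after potassium depolarization seen as dye fluorescence rise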
KCNK9 block – inhibitors of human KCNK9 two-pore domain potassium channel. HEK293 KCNK9, FluxOR thallium flux fluorescence; hits give low values. B-score at 10 µM. 310,000 compounds, 1.2% hits;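 active = ratio B-score over 3 SD below the library mean, with starting fluorescence within 5 SD of its mean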;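 note: negative B-score means less thallium flux so channel inhibition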
Target sequence (Q9NPC2 whole entry, looked up, the tested form may be a part): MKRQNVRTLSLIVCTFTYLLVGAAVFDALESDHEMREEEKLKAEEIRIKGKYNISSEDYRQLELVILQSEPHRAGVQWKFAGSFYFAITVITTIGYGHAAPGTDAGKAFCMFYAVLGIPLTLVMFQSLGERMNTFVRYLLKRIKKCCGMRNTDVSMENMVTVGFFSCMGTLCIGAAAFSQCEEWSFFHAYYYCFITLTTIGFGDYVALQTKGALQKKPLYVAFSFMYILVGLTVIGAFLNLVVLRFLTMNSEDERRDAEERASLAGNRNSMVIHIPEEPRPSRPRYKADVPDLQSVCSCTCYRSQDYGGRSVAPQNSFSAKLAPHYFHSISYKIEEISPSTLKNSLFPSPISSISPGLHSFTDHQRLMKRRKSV
Kir21 block – Kir2.1 (mouse) channel inhibition. P35561. HEK293-Kir2.1, FluxOR thallium flux fluorescence; hits give low values. B-score at 10 µM. 310,000 compounds, 0.85% hits. AID 1672;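 active = fluorescence ratio B-score at or below minus 3 SD of library scores, with starting-brightness B-score within 2 SD, cut at about -4.2 in these data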;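 note: channel flux triggered by added potassium and thallium sulfate stimulus; B-score of peak minus minimum fluorescence over baseline after thallium stimulus; more negative B-score means stronger Kir2.1 block with less thallium influx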
KCNK3 inh – human KCNK3 channel inhibition, primary screen | O14649 | B-score at 10 µM | CHO-KCNK3 thallium flux, FluxOR fluorescence; hits give low values | AID 602410 | 340,000 compounds, 0.84% hits;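 active = B-score under library mean minus 4 SD, starting fluorescence ratio at most library mean plus 5 SD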;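 note: more negative B-score means stronger inhibition of thallium flux through KCNK3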
* hit, by the source's call.

`O=C(NC1CCCCC1)C(c1ccccc1)N1CCCC1` (stereo unspecified) gave KCNQ1 inh inactive, KCNQ1 pot inactive, hERG protect -5.2, KCNK9 block inactive, Kir21 block 0.06 and KCNK3 inh inactive.
For CCN(C(=O)CCc1nc(-c2ccc(OC)cc2)no1)c1cc(OC)ccc1OC the results were KCNQ1 inh inactive, KCNQ1 pot inactive, hERG protect -8.2, KCNK9 block -7.55*, Kir21 block -0.78 and KCNK3 inh inactive.
Cc1sc2c(c1C)C(=O)/C(=C\Nc1ccncc1)S(=O)(=O)N2C was read as KCNQ1 inh inactive, KCNQ1 pot inactive, hERG protect -3.4, KCNK9 block inactive, Kir21 block -0.15 and KCNK3 inh inactive.
`COc1cccc(CNC(=S)Nc2ccc(Cl)cc2C)c1` gave KCNQ1 inh inactive, KCNQ1 pot inactive, hERG protect -1.8, KCNK9 block inactive, Kir21 block -0.64 and KCNK3 inh inactive.
Screening Cc1sc(NC(=O)c2ccco2)c(C(=O)c2ccc(Cl)cc2)c1C returned KCNQ1 inh inactive, KCNQ1 pot inactive, hERG protect -8.7, KCNK9 block inactive, Kir21 block 1.31 and KCNK3 inh inactive.
`O=C(NC(=S)Nc1ccccc1N1CCCC1)c1ccco1` gave KCNQ1 inh inactive, KCNQ1 pot 12*, hERG protect 2.5, KCNK9 block inactive, Kir21 block 1.28 and KCNK3 inh inactive.
`COc1ccc(N2CCN(S(=O)(=O)c3ccc4c(c3)CCCC4)CC2)c([N+](=O)[O-])c1` gave KCNQ1 inh 7*, KCNQ1 pot inactive, hERG protect -13.7, KCNK9 block inactive, Kir21 block 1.15 and KCNK3 inh inactive.
`Cc1cc2nccc(-c3ccc(Cl)cc3Cl)n2n1` gave KCNQ1 inh inactive, KCNQ1 pot inactive, hERG protect 3.7, KCNK9 block inactive, Kir21 block -0.14 and KCNK3 inh inactive.
Screening Cc1nc(N2CCN(c3ccccn3)CC2)c2c(C)c(C(=O)Nc3c(F)cc(F)cc3Br)sc2n1 returned KCNQ1 inh 6*, KCNQ1 pot inactive, hERG protect -17.6, KCNK9 block inactive, Kir21 block -0.71 and KCNK3 inh inactive.
For Cc1ccc(N(CC(=O)Nc2cc(Cl)ccc2Oc2ccccc2)S(C)(=O)=O)cc1C the results were KCNQ1 inh inactive, KCNQ1 pot inactive, hERG protect -5.7, KCNK9 block -7.46*, Kir21 block 0.77 and KCNK3 inh inactive.
CCOc1ccc2ccccc2c1CNCCc1ccc(S(N)(=O)=O)cc1 was read as KCNQ1 inh inactive, KCNQ1 pot inactive, hERG protect -3.5, KCNK9 block inactive, Kir21 block -4.36* and KCNK3 inh inactive.
`Cc1sc2nc(SCC(=O)N(C)Cc3ccccc3)n(-c3ccccc3)c(=O)c2c1C` gave KCNQ1 inh inactive, KCNQ1 pot inactive, hERG protect -9.7, KCNK9 block inactive, Kir21 block 0.3 and KCNK3 inh -8.72*.
Screening COc1ccc(CSc2ccc(-c3nc4ccccn4c3NCc3ccccc3)cc2OC)cc1 returned KCNQ1 inh 6*, KCNQ1 pot inactive, hERG protect -7.4, KCNK9 block inactive, Kir21 block -1.17 and KCNK3 inh inactive.
Screening CC(=O)NC(=S)NNC(=O)COc1ccc(Br)cc1 returned KCNK3 inh inactive.
Cc1noc(C)c1CSc1nc2sc(C)c(C)c2c(=O)n1-c1ccccc1 was read as KCNQ1 inh inactive, KCNQ1 pot inactive, hERG protect -6.4, KCNK9 block inactive, Kir21 block 0.59 and KCNK3 inh inactive.
Screening COc1ccc(NC(=O)Nc2cccc([N+](=O)[O-])c2)cc1Cl returned KCNQ1 inh inactive, KCNQ1 pot inactive, hERG protect -9.8, KCNK9 block inactive, Kir21 block -0.56 and KCNK3 inh inactive.
`O=S(=O)(Nc1cccnc1Cl)c1ccc(-c2ccccc2)cc1` gave KCNQ1 inh inactive, KCNQ1 pot inactive, hERG protect -8.1, KCNK9 block inactive, Kir21 block -1.19 and KCNK3 inh inactive.
`COC(=O)Nc1ccc(S(=O)(=O)N2CCC(C(=O)NCc3ccc4c(c3)OCO4)CC2)cc1` gave KCNK3 inh inactive.
Screening CC1(C)NC(=O)N(CCOCCOc2ccccc2-c2ccccc2)C1=O returned KCNQ1 inh inactive, KCNQ1 pot inactive, hERG protect -9.7, KCNK9 block inactive, Kir21 block -5.39* and KCNK3 inh inactive.
Screening Cc1ccc(C23CC4CC(CC(CN)(C4)C2)C3)cc1 returned KCNQ1 inh inactive, KCNQ1 pot inactive, hERG protect -9.3, KCNK9 block inactive, Kir21 block -5.9* and KCNK3 inh inactive.
Screening C/C(=N\OCc1ccc(C#N)cc1)c1cc2ccccc2o1 returned KCNQ1 inh inactive, KCNQ1 pot inactive, hERG protect -10.2, KCNK9 block inactive, Kir21 block 0.21 and KCNK3 inh inactive.
`Cc1cc(C)n(CCOc2ccc(Cl)cc2Cl)n1` gave KCNQ1 inh inactive, KCNQ1 pot inactive, hERG protect 9.2*, KCNK9 block inactive, Kir21 block -1.29 and KCNK3 inh inactive.
Screening Cn1nnnc1SC(C(=O)Nc1cccc(C(F)(F)F)c1)c1ccccc1 (stereo unspecified) returned KCNQ1 inh inactive, KCNQ1 pot inactive, hERG protect -10.6, KCNK9 block -7*, Kir21 block 0.11 and KCNK3 inh inactive.
For CCOc1ccc(-n2nnnc2SCC(=O)Nc2cccc(O)c2)cc1 the results were KCNQ1 inh inactive, KCNQ1 pot inactive, hERG protect -3.7, KCNK9 block inactive, Kir21 block 1.32 and KCNK3 inh inactive.
Screening CC(=O)/C=C/c1ccc2ccccc2n1 returned KCNQ1 inh inactive, KCNQ1 pot inactive, hERG protect -15.2, KCNK9 block inactive, Kir21 block -4.79* and KCNK3 inh inactive.
CCN1C(=O)/C(=C\c2ccncc2)SC1=S was read as KCNQ1 inh inactive, KCNQ1 pot inactive, hERG protect -3.5, KCNK9 block inactive, Kir21 block -0.66 and KCNK3 inh inactive.
Cc1cccc(CNc2ccc(S(=O)(=O)N3CCCCC3)cc2)c1 was read as KCNK3 inh -9.88*.
Screening Cc1cc(C)n2nc(C(=O)OCC(=O)N3CCC3)nc2n1 returned KCNQ1 inh inactive, KCNQ1 pot inactive, hERG protect 5.3*, KCNK9 block inactive, Kir21 block 0.45 and KCNK3 inh inactive.
`CC(C)NC(=O)/C(C#N)=C/c1ccc(N(C)C)o1` gave KCNQ1 inh 7*, KCNQ1 pot inactive, hERG protect -13.8, KCNK9 block inactive, Kir21 block -3.71 and KCNK3 inh inactive.
COc1ccc(OC)c(COC(=O)c2cccc(S(=O)(=O)N3CCCCC3)c2)c1 was read as KCNK3 inh -8.78*.

High-throughput results: PubChem BioAssay, Johns Hopkins Ion Channel Center
